Results: ChEMBL document CHEMBL1148328, “Synthesis and structure-activity relationships of parasiticidal thiosemicarbazone cysteine protease inhibitors against Plasmodium falciparum, Trypanosoma brucei, and Trypanosoma cruzi” (J Med Chem, 2004)

Columns and labels:
[1] = system: Plasmodium falciparum; assay: Effective inhibition of Plasmodium falciparum; type: functional; conditions: read-out: ED50 (the source's name)
How it was run: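 W2-strain parasites at 1% parasitemia and 2% hematocrit, run in duplicate. Inhibitor diluted from DMSO stocks in 1:5 steps to final 10 μM, 2000, 400, 80, 16 and 3.2 nM. Cultures kept 2 days at 37 °C, then washed and fixed in 1% formaldehyde/PBS. Parasitemia measured by flow cytometry with YOYO-1 DNA stain.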

[2] = molecular target: Cruzipain (Trypanosoma cruzi, UniProt P25779); assay: Inhibition of cruzain from Trypanosoma cruzi
How it was run: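 Recombinant cruzain (2 nM) preincubated 5 min at room temperature with 0.5–10 μM inhibitor in 100 mM sodium acetate pH 5.5 with 5 mM DTT, 0.7% DMSO. Reaction started with Z-Phe-Arg-AMC at 20 μM final (Km 1 μM), followed by fluorescence at ex 355/em 460. IC50 read graphically from inhibition vs log[I], seven concentrations with at least two in the linear range.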

[3] = Survival of infected cells against Trypanosoma cruzi in days at a dose of 5 uM; Toxicity = None
[4] = molecular target: Rhodesain (Trypanosoma brucei rhodesiense, UniProt Q95PM0); assay: Inhibition of rhodesain from Trypanosoma brucei rhodesiense
How it was run: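 Recombinant rhodesain (3 nM) preincubated 5 min at room temperature with 0.5–10 µM inhibitor in 100 mM sodium acetate pH 5.5, 5 mM DTT, 0.7% DMSO final. Z-Phe-Arg-AMC then added (20 µM final) and fluorescence rise followed at ex 355/em 460. IC50 read graphically from linear portion of inhibition vs log[I], seven concentrations, at least two in linear range.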

[5] = system: Trypanosoma brucei rhodesiense; assay: Effective dose required to inhibit Trypanosoma brucei rhodesiense in culture; type: functional; conditions: read-out: ED50 (the source's name)
How it was run: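 T. b. rhodesiense grown at 37 °C, 5% CO2 in HMI-9 with 10% FBS and 10% Serum Plus, seeded at 10⁴ cells/mL. Inhibitor serially diluted directly in culture from the top concentration down to 1 nM. Exposure 48 h at 37 °C. Viability read as ATP content by CellTiter-Glo luminescence after 5 min shaking at room temperature, or by hemacytometer count.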

[6] = molecular target: T1, Falcipain 2 (Plasmodium falciparum, UniProt Q9N6S8); assay: Inhibition of falcipain2 from Plasmodium falciparum
T1 sequence (Q9N6S8 whole entry): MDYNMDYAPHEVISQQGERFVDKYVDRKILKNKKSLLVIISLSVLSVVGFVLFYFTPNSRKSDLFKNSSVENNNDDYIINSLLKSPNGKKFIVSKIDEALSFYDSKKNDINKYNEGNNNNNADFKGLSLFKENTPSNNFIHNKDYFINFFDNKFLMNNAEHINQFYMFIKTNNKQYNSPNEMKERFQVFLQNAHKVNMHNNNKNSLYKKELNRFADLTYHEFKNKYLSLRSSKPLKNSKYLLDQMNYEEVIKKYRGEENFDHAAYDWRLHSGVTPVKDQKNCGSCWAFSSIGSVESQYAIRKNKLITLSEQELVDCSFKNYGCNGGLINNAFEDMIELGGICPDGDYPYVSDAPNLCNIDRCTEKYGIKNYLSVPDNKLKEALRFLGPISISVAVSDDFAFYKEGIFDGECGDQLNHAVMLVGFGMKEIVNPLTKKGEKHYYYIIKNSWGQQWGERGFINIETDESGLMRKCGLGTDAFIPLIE
How it was run: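 Recombinant falcipain-2 preincubated 30 min at room temperature with inhibitor in 100 mM sodium acetate pH 5.5 with 10 mM DTT, DMSO at most 1%. Z-Leu-Arg-AMC then added to 25 μM final, and fluorescence monitored 15 min at room temperature. IC50 taken from plots of percent activity against compound concentration.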

[7] = Survival of infected cells against Trypanosoma cruzi in days at a dose of 5 uM; Toxicity = Toxic

Sequence of Cruzipain (P25779 whole entry): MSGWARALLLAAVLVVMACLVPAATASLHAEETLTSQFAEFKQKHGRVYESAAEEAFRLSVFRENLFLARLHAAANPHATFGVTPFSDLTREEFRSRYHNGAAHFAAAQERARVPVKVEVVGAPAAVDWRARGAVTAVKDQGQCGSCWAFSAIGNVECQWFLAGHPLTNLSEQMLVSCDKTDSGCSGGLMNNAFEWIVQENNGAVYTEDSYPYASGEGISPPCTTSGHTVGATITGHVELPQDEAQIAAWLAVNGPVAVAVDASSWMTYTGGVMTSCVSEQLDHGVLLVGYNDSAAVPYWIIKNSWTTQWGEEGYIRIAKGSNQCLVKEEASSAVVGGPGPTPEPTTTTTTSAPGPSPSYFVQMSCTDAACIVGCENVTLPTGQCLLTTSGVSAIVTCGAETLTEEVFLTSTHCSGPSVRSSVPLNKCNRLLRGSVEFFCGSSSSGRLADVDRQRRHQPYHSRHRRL
Sequence of Rhodesain (Q95PM0 whole entry): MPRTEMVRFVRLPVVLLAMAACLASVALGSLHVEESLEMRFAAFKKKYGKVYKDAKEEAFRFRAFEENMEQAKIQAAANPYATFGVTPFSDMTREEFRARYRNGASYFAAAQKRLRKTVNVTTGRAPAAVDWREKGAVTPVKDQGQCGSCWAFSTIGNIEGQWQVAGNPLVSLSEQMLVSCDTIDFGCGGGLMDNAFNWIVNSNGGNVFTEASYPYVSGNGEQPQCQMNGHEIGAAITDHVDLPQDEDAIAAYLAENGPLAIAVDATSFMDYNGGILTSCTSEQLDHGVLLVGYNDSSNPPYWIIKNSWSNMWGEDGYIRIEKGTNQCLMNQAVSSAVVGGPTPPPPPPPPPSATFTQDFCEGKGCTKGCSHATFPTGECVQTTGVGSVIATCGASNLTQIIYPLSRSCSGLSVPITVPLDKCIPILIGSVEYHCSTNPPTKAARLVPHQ

C/C(=N\N=C(\N)S)c1ccc(Nc2ccccc2)cc1
EC50 [1]: 9.9 µM
IC50 [2]: > 20 µM
Survival [3]: 43 days
IC50 [4]: 18 µM
EC50 [5]: 4.5 µM
IC50 [6]: > 20 µM

C/C(=N\N=C(\N)S)c1cccc(-c2ccccc2)c1
IC50 [2]: 8 µM
Survival [3]: 43 days
IC50 [4]: 1.1 µM
EC50 [5]: 12 µM

CS/C(S)=N/N=C(\C)c1cccc(Br)c1
IC50 [2]: > 20 µM
IC50 [4]: > 20 µM
Survival [7]: 7 days
EC50 [5]: 10 µM

C/C(=N/N=C(/N)S)c1cccc(/C(C)=N/N=C(/N)S)c1
IC50 [2]: 5 µM
Survival [3]: 5 days
IC50 [4]: 0.33 µM
EC50 [5]: > 20 µM

C/C(=N\N=C(/S)N1CCCCC1)c1cccc(Br)c1
IC50 [2]: 5 µM
Survival [3]: 5 days
IC50 [4]: 4 µM
EC50 [5]: 3 µM

C/C(=N\N=C(\N)S)c1cccc(Oc2ccccc2)c1
IC50 [2]: 10 µM
IC50 [4]: 0.55 µM
Survival [7]: 27 days
EC50 [5]: 6 µM

CCN(CC)/C(S)=N/N=C(\C)c1cccc(Br)c1
IC50 [2]: 5 µM
Survival [3]: 5 days
IC50 [4]: 1.8 µM
EC50 [5]: 3 µM

C/C(=N\N=C(\N)S)c1ccc(Oc2ccccc2)cc1
IC50 [2]: 10 µM
IC50 [4]: 8 µM
Survival [7]: 28 days
EC50 [5]: 3 µM

C/C(=N\N=C(\N)S)c1cccc(Nc2ccccc2)c1
IC50 [2]: > 20 µM
Survival [3]: 43 days
IC50 [4]: 0.8 µM
EC50 [5]: 8 µM

C/C(=N\N=C(\N)S)c1ccc(-c2ccccc2)cc1
EC50 [1]: > 20 µM
IC50 [2]: 5 µM
IC50 [4]: 0.09 µM
Survival [7]: 8 days
EC50 [5]: 10 µM
IC50 [6]: 10 µM

C/C(=N/N=C(/N)S)c1cccc(/C(C)=N/N=C(/N)S)n1
EC50 [1]: 0.03 µM
IC50 [6]: > 20 µM

C/C(=N\N=C(/S)N1CCN(C)CC1)c1cccc(Br)c1
EC50 [1]: 4 µM
IC50 [2]: 5 µM
IC50 [4]: 4 µM
Survival [7]: 14 days
EC50 [5]: 2 µM
IC50 [6]: > 20 µM

C/C(=N\NC(N)=S)c1ccccn1
EC50 [1]: 0.08 µM
IC50 [2]: > 20 µM
Survival [3]: 43 days
IC50 [4]: > 20 µM
EC50 [5]: 4 µM
IC50 [6]: > 20 µM

CS/C(S)=N/N=C(\C)c1ccccn1
EC50 [1]: 0.03 µM
IC50 [4]: > 20 µM
EC50 [5]: 0.3 µM
IC50 [6]: > 20 µM

C/C(=N\N=C(\N)S)c1cccc(Br)c1
IC50 [2]: 0.06 µM
Survival [3]: 43 days
IC50 [4]: 0.05 µM
EC50 [5]: > 20 µM
